Assay results as given in publication PMC2582604 (Nucleic Acids Research, 2008).

What was measured:
HeLa pLuc705 cells [1] = assay: Endocytosis inhibitor study, luciferase read-out; type: cell-based; conditions: 1 μM conjugate
Procedure, shortened: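 HeLa pLuc705 cells pre-incubated 30 min in OptiMEM at 37°C with inhibitor: chlorpromazine 30 μM or K+ depletion (clathrin), nystatin 50 μM or filipin-III 5 μg ml–1 (caveolae), methyl-β-cyclodextrin 2.5 mM or EIPA 1 mM (macropinocytosis). Inhibitor levels and timings were set to spare protein synthesis. Conjugate then added to 1 μM final for 30 min. Luciferase read as in the splicing assay.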

HeLa pLuc705 cells [2] = assay: HeLa pLuc705 splicing redirection, luciferase upregulation; type: cell-based
Procedure, shortened: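 HeLa pLuc705 cells were seeded at 1.75 × 10^5/well and grown overnight. Test compound was added for 4 h in OptiMEM without transfection agent, then diluted with DMEM/10% FBS for a further 20 h. Cells were washed in ice-cold PBS and lysed. Luminescence was normalised to BCA protein (550 nm) and expressed as RLU/µg protein or fold over background. Triplicates averaged.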

Serum stability assay = type: in vitro ADME, mouse; conditions: 37°C
Procedure, shortened: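 Conjugate (20 μM) incubated at 37°C in PBS with 20% mouse serum (from clotted blood of female Balb/c mice, cleared by 3 × 30 min centrifugation at 4°C). Aliquots at 0, 15, 30, 60 and 120 min were quenched in 10% dichloroacetic acid in H2O/CH3CN (50/50) and held at –20°C. Supernatant after protein pelleting was analysed by MALDI-TOF MS; cleavage sites were assigned from fragment masses, semi-quantitatively.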

HeLa pLuc705 cells [3] = assay: Energy dependence of uptake; type: cell-based; conditions: 1 µM conjugate, 30 min pre-incubation, 1 h incubation, luciferase read-out
Procedure, shortened: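 Cells pre-incubated 30 min in OptiMEM at either 37°C or 4°C. Conjugate was then added at 1 μM final and incubation continued 1 h. Read-out was luciferase in lysates, normalised to BCA protein, as in the splicing redirection assay.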

[4] = test system: aberrant β-globin intron 705 site in HeLa pLuc705 cells; assay: HeLa pLuc705 splicing redirection, RT-PCR analysis; type: cell-based; conditions: RT-PCR assay
Procedure, shortened: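 HeLa pLuc705 cells were treated with increasing conjugate concentrations as in the luciferase assay (4 h OptiMEM, then 20 h with added serum medium). Total RNA was extracted from the leftover lysate after luciferase and protein measurement. RT-PCR products were separated on 2% agarose and gels scanned to quantify aberrant versus correctly spliced RNA. EC50 of splicing redirection was taken from the dose series.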

[5] = test system: dystrophin pre-mRNA exon 23 in mdx myoblasts; assay: Exon skipping after electroporation into mdx myoblasts; type: cell-based, mouse; conditions: 0.5 nmol electroporated into mdx myoblasts, 24 h, nested RT-PCR
Procedure, shortened: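 H2K mdx myoblasts (undifferentiated) were grown 2 days at 33°C, 10% CO2, in 20% FBS/DMEM with interferon γ, then trypsinised. 1.5 × 10^6 cells/100 µl Nucleofector Solution V were pulsed with 0.5 nmol PNA, conjugate or sense control PNA (program T-020). Cells rested 10 min at room temperature in OptiMEM, then cultured 24 h on gelatin at 33°C. Total RNA underwent one-step RT-PCR then nested PCR; 2% agarose gel.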

**Q.** Which results are given for “(R-Ahx-R)3IHILFQNdRRMKWHKBC [Pip2b–PNA705]”?
**A.** effect of EIPA on luciferase expression (HeLa pLuc705 cells [1]; EIPA 1 mM (macropinocytosis)): no effect; inhibitory effect of fillipin-III on luciferase expression (HeLa pLuc705 cells [1]; fillipin-III 5 μg ml–1 (caveolae)): 36%; effect of methyl-β-cyclodextrin on luciferase expression (HeLa pLuc705 cells [1]; methyl-β-cyclodextrin 2.5 mM (macropinocytosis)): increased luciferase expression; inhibitory effect of nystatin on luciferase expression (HeLa pLuc705 cells [1]; nystatin 50 μM (caveolae)): 12%; activity compared to RXR4–PNA705 (HeLa pLuc705 cells [2]; HeLa pLuc705, absence of transfection or permeabilization agent): 3- to 4 fold; stability to serum proteolysis (Serum stability assay; 20 μM conjugate, PBS with 20% mouse serum, 1 h, MALDI-TOF MS): predominantly stable for 1 h; uptake mechanism from splicing redirection activity at 37°C and 4°C (HeLa pLuc705 cells [3]): energy-dependent uptake mechanism

**Q.** Which “fold increase in luminescence compared to R6Pen–PNA705” value (HeLa pLuc705 cells [2]; at similar concentrations, HeLa pLuc705 luciferase assay) does the source give for (RXR)3-IKILFQN-R|RMKWKKC [Pip1–PNA705] here?
**A.** two to three times

**Q.** What about the “EC50 improvement relative to R6Pen–PNA” value [4] of the same substance?
**A.** about 2 fold

**Q.** What about the “time to full cleavage in 20% mouse serum” value (Serum stability assay; 20 μM conjugate, PBS with 20% mouse serum, MALDI-TOF MS) of the same substance?
**A.** ≤ 1 h

**Q.** What about the “major serum proteolytic cleavage site” value (Serum stability assay; 20% mouse serum, fragment masses by MALDI-TOF MS) of the same substance?
**A.** between amino acids R17 and R18

**Q.** And the “uptake mechanism from splicing redirection activity at 37°C and 4°C” value (HeLa pLuc705 cells [3])?
**A.** energy-dependent uptake mechanism

**Q.** Which “uptake mechanism from splicing redirection activity at 37°C and 4°C” value (HeLa pLuc705 cells [3]) does the source give for “(R-Ahx-R)3IdKILFQNdRRMKWHKBC [Pip2a–PNA705]” here?
**A.** energy-dependent uptake mechanism

**Q.** For “sense control PNA: sense 20-mer PNA control sequence AGGTAAGCCGAGGTTTGGCC (all peptide nucleic acid (PNA))”, which “exon skipping after electroporation” value [5] is on record?
**A.** no exon skipping
